Experimental data: PMC6706283 (Bioorganic & medicinal chemistry, 2019)
Entries after “also recorded” stand apart in the source; their conditions may differ. Where two headings read alike, the source gives them in different places. Each block holds one compound with its values, some of them ahead of it.

Legend:
PAR1 [1] = biological target: T1, PAR1 (Homo sapiens, UniProt P25116); assay: intracellular calcium mobilization; format: cell-based; conditions: for activity in the iCa2+ assay (in words): EA.hy926 cells, TFLLRN-NH2
T1 sequence (P25116 22-425): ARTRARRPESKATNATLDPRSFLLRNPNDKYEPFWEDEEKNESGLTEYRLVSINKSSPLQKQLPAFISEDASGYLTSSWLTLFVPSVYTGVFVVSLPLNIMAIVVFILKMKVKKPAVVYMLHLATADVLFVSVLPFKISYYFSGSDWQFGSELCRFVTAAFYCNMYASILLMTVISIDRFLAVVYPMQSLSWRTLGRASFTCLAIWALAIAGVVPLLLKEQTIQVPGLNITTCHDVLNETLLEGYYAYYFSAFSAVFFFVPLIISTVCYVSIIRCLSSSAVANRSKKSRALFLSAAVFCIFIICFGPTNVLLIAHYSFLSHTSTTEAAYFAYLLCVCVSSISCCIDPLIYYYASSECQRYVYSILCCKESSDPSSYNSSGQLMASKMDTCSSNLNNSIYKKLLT
How it was run: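 Adherent EA.hy926 endothelial cells in 96-well plates; intracellular Ca2+ mobilization triggered by PAR1 tethered-ligand peptide TFLLRN-NH2 (5 µM). Single-point screen: test compound at 10 µM, % inhibition from n = 4 wells unless noted, with SEM. IC50: 3 wells per concentration, curves fitted by 4-variable non-linear regression. Summary IC50 is the average of independent assays. Selectivity run used agonist at 3.16 µM.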

PAR2 = biological target: T2, PAR2 (Homo sapiens, UniProt P55085); assay: PAR2; format: cell-based; conditions: parmodulins 10 μM, vorapaxar 0.316 μM; SLIGKV-NH2 3.16 μM
T2 sequence (P55085 26-397): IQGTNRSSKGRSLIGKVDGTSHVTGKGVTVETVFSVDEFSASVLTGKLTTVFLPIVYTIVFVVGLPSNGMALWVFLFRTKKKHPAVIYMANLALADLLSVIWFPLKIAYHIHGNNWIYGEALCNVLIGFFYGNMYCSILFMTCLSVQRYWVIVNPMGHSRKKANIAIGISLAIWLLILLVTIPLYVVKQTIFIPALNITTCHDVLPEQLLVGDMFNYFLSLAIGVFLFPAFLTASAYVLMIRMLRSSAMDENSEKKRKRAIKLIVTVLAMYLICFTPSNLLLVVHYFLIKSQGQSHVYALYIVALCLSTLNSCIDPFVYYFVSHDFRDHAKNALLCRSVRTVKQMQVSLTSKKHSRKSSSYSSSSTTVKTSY
How it was run: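 Intracellular Ca2+ mobilization assay in EA.hy926 endothelial cells. Cells were pretreated with test compound (10 µM) or reference antagonist (0.316 µM), then stimulated with PAR2 agonist SLIGKV-NH2 (3.16 µM). A parallel run stimulated with PAR1 agonist TFLLRN-NH2 at 3.16 µM.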

[2] = human liver microsome stability; format: in vitro ADME; conditions: 1 h
[3] = after 5 h; cited from earlier work
human washed platelets = assay: human platelet aggregation assay; format: cell-based; conditions: parmodulin 10 μM, SFLLRN-NH2 1.5 μM
How it was run: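 Washed human platelets were incubated with test compound (10 µM), then stimulated with PAR1/2 agonist SFLLRN-NH2 (1.5 µM). Aggregation traces were recorded against DMSO vehicle control traces.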

tissue factor (TF) mRNA = assay: qPCR assay of TNF-α induced tissue factor expression in HUVEC; format: cell-based, human; conditions: 10 μM, TNF-α 25 ng/mL added at 1 h, mRNA at 4 h
How it was run: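 HUVEC were treated with test compound (10 µM) at t = 0 and TNF-α (25 ng/mL) at t = 1 h. Tissue factor mRNA was quantified by qPCR at t = 4 h, n = 3. Analysis by one-way ANOVA with Bonferroni multiple-comparisons test.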

[4] = biological target: SERT (serotonin transporter) (Homo sapiens, UniProt P31645); assay: PDSP radioligand binding, SERT; conditions: read-out: mean % inhibition of binding, SERT
platelets = conditions: cited from earlier work
PAR1 [5] = biological target: T1, PAR1; conditions: cited from earlier work
[6] = cited from earlier work
PAR1 [7] = biological target: T1, PAR1; format: cell-based; conditions: increasing concentrations of antagonist
How it was run: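 EA.hy926 endothelial cells; Ca2+ mobilization concentration-response curves for PAR1 agonist TFLLRN-NH2 were recorded at several increasing concentrations of test compound. Agonist efficacy was compared across antagonist levels.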

[8] = biological target: 5HT-5A (5-hydroxytryptamine receptor) (Homo sapiens, UniProt P47898); assay: PDSP radioligand binding, 5HT-5A; conditions: read-out: mean % inhibition of binding, 5HT-5A
hepG2 cells = assay: cytotoxicity in hepG2 cells; format: cell-based; conditions: human hepG2 cells

Chain of SERT (serotonin transporter) (P31645 whole entry, species assumed): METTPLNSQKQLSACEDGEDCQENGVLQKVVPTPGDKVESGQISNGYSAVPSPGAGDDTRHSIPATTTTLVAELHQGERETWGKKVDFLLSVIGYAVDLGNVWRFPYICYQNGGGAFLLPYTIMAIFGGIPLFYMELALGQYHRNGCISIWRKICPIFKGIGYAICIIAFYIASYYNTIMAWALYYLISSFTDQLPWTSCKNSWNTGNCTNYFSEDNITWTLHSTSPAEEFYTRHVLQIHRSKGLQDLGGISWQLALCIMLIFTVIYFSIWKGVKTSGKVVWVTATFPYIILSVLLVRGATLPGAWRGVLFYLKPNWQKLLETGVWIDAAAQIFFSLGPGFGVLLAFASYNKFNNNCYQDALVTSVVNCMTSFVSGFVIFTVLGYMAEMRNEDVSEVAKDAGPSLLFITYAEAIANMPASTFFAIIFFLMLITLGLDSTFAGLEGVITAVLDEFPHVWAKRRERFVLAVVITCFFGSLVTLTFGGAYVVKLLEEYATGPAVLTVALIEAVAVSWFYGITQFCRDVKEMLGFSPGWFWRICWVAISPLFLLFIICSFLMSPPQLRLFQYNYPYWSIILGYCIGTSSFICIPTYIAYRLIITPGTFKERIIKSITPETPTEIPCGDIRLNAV
Chain of 5HT-5A (5-hydroxytryptamine receptor) (P47898 whole entry, species assumed): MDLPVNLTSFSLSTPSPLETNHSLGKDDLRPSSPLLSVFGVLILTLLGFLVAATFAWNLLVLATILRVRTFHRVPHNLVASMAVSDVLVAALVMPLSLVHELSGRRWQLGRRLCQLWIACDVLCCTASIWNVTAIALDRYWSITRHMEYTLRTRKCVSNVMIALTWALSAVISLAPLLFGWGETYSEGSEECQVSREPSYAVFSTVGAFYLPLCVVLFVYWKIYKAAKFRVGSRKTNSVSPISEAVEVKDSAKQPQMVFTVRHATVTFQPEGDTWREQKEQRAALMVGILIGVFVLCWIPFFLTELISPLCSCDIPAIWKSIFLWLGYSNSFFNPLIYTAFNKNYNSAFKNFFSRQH

- activity in the iCa2+ assay (in words) (PAR1 [1]): weak activity
Compound: COCCNc1cccc(NC(=O)c2ccccc2Br)c1 [compound 27]

- activity in the iCa2+ assay (in words) (PAR1 [1]): complete loss of activity
Compound: CN(C)CC(=O)Nc1cccc(NC(=O)c2ccccc2Br)c1 [compound 25]

- activity in the iCa2+ assay (in words) (PAR1 [1]): weak activity
Compound: CCCN(CCC)c1cccc(NC(=O)c2ccccc2Br)c1 [compound 26]

- activity in the iCa2+ assay (in words) (PAR1 [1]): very good inhibition
- inhibition of PAR1 (PAR1 [1]; selectivity study: parmodulin 10 μM, TFLLRN-NH2 3.16 μM): less than 75%
Compound: O=C(Nc1cccc(NC(=O)c2ccccc2Br)c1)c1cocn1 [compound 39]

- activity in the iCa2+ assay (in words) (PAR1 [1]): decreased efficacy and/or potency
Compound: C#CCCC(=O)Nc1cccc(NC(=O)c2ccccc2Br)c1 [compound 11]

- activity in the iCa2+ assay (in words) (PAR1 [1]): moderate activity
Compound: CCCCOc1cccc(NC(=O)c2ccccc2Br)c1 [compound 24]

- activity in the iCa2+ assay (in words) (PAR1 [1]): only modest inhibition
Compound: O=C(Nc1cccc(NC(=O)C2CCOC2)c1)c1ccccc1Br (centres unmarked) [compound 37]

- activity in the iCa2+ assay (in words) (PAR1 [1]): evidence of activation
Compound: O=C(Nc1cccc(NC2CCCC2)c1)c1ccccc1Br [compound 29]

- activity in the iCa2+ assay (in words) (PAR1 [1]): only modest inhibition
Compound: O=C(Nc1cccc(NC(=O)C2CCCO2)c1)c1ccccc1Br (centres unmarked) [compound 36]

- activity in the iCa2+ assay (in words) (PAR1 [1]): steep drop in efficacy
Compound: CCCNCc1cccc(NC(=O)c2ccccc2Br)c1 [compound 28]

- activity in the iCa2+ assay (in words) (PAR1 [1]): evidence of activation
Compound: O=C(Nc1cccc(N2CCCC2)c1)c1ccccc1Br [compound 30]

The remaining lines, values behind:

Compound: CCC(C)C(=O)Nc1cccc(NC(=O)c2ccccc2Br)c1 (centres unmarked) [compound 7]
- activity in the iCa2+ assay (in words) (PAR1 [1]): weak efficacy

Compound: CCCC(=O)Nc1cccc(NC(=O)c2ccccc2Br)c1 [ML161]
- PAR2 activity? (PAR2): None observed
- Microsomal stability [2]: 99% (1 h, human)
- stability in mouse plasma, % remaining [3]: 2%
- inhibition of platelet aggregation (human washed platelets): Complete inhibition
- effect on TNF-α induced TF expression (mRNA) (tissue factor (TF) mRNA): blocked the ~3-fold increase in TF expression
- inhibition at 10 µM [4]: -44%

Compound: CCCCC(=O)Nc1cccc(NC(=O)c2ccccc2Br)c1 [compound 10]
- activity in the iCa2+ assay (in words) (PAR1 [1]): decreased efficacy and/or potency

Compound: O=C(Nc1cccc(NC(=O)C2CCCC2)c1)c1ccccc1Br [compound 3]
- activity in the iCa2+ assay (in words) (PAR1 [1]): moderate inhibition

Compound: CCC(=O)Nc1cccc(NC(=O)c2ccccc2Br)c1 [compound 8]
- activity in the iCa2+ assay (in words) (PAR1 [1]): decreased activity

Compound: CC(C)CC(=O)Nc1cccc(NC(=O)c2ccccc2Br)c1 [compound 2]
- inhibition in the platelet P-selectin assay (in words) (platelets): equipotent to ML161
- activity in the endothelial iCa2+ assay (in words) (PAR1 [5]; EA.hy926 cells): mediocre inhibition
- stability in mouse plasma, % remaining [3]: 65%
- solubility in water with 1% DMSO [6]: 9 µM

Compound: O=C(Nc1cccc(NC(=O)c2ccccc2Br)c1)c1cnco1 [NRD-21, N-[3-(2-bromobenzamido)phenyl]-1,3-oxazole-5-carboxamide]
- PAR2 activity? (PAR2): None observed
- effect on the efficacy of the PAR1 agonist TFLLRN-NH2 (PAR1 [7]): reduction in efficacy
- activity in the iCa2+ assay (in words) (PAR1 [1]; listed as 38): very good inhibition; also recorded: much better efficacy than 39
- inhibition at 10 µM [8]: -31%
- inhibition of platelet aggregation (human washed platelets): Complete inhibition
- effect on TNF-α induced TF expression (mRNA) (tissue factor (TF) mRNA): below baseline levels
- Cytotoxicity (CC50) (hepG2 cells): no measurable toxicity
- inhibition at 10 µM [4]: -44%

Compound: CCCCNc1cccc(NC(=O)c2ccccc2Br)c1 [compound 5]
- activity in the iCa2+ assay (in words) (PAR1 [5]; as previously reported): very good activity
